For 13 compounds, mortality and LC50 results are on record in ChEMBL document CHEMBL3046946, “Design, synthesis, and insecticidal activities of new N-benzoyl-N'-phenyl-N'-sulfenylureas” (2009).

≈ marks a conversion by molar mass, not a printed value.

What all share (format): functional
Assay [1] relates to Culex pipiens pallens. Put plainly: Insecticidal activity against fourth-instar larval stage of Culex pipiens pallens (mosquito) assessed as mortality at 0.0025 mg/l at 25 +/-1degC after 8 days. The following applies: 192 h. Summed up:
(§1)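 Compounds dissolved in acetone, then diluted with distilled water to the test concentrations. Twenty fourth-instar larvae were placed in 10 mL of each test solution and reared for 8 days. Mortality was scored on a 0–100 scale, where 0 is no activity and 100 is total kill.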

Assay [2] has as its system Culex pipiens pallens. In words: Insecticidal activity against fourth-instar larval stage of Culex pipiens pallens (mosquito) assessed as mortality at 0.005 mg/l at 25 +/-1degC after 8 days. The note with it: 192 h. Summed up: as §1
For assay [3], the system named is Culex pipiens pallens. Put plainly: Insecticidal activity against fourth-instar larval stage of Culex pipiens pallens (mosquito) assessed as mortality at 0.01 mg/l at 25 +/-1degC after 8 days. The following applies: 192 h. Summed up:
as §1

For assay [4], the system named is Mythimna separata. Put plainly: Insecticidal activity against fourth-instar larval stage of Mythimna separata (Oriental armyworm) in compound-pretreated corn leaves assessed as mortality at 0.25 mg/l at 25 +/-1degC after 4 days.
For assay [5], the system named is Mythimna separata. Put plainly: Insecticidal activity against fourth-instar larval stage of Mythimna separata (Oriental armyworm) in compound-pretreated corn leaves assessed as mortality at 0.5 mg/l at 25 +/-1degC after 4 days.
Assay [6] has as its system Mythimna separata. Put plainly: Insecticidal activity against fourth-instar larval stage of Mythimna separata (Oriental armyworm) in compound-pretreated corn leaves assessed as mortality at 1 mg/l at 25 +/-1degC after 4 days.
Assay [7] deals with Spodoptera exigua. Put plainly: Insecticidal activity against third-instar larval stage of Spodoptera exigua in cabbage leaves assessed as mortality at 25 +/-1degC treated for 5 secs before larval infestation measured after 4 days by leaf dip method. The following applies: foliar, 96 h. Summed up:
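Leaf-dip assay. Fresh cabbage leaf disks (1.8 cm diameter) were dipped in test solution for 5 s before larvae were added. LC50 was calculated by Finney probit analysis of the mortality regression lines.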

Assay [8] concerns Plutella xylostella. In words: Insecticidal activity against larvae of Plutella xylostella (diamondback moth) in cabbage leaves assessed as mortality at 25 +/-1degC treated for 5 secs before larval infestation measured after 4 days by leafdip method. The following applies: 96 h. Summed up:
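Leaf-dip assay. Cabbage leaf disks (1.8 cm diameter) were dipped in test solution for 5 s, air-dried, and placed in tubes lined with filter paper. Ten second-instar larvae were added per tube. Percent mortality was read 4 days after treatment, in triplicate. LC50 was derived by Finney probit analysis of the mortality regression lines.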

For assay [9], the system named is Culex pipiens pallens. Put plainly: Insecticidal activity against fourth-instar larval stage of Culex pipiens pallens (mosquito) assessed as mortality at 1 mg/l at 25 +/-1degC after 8 days. The following applies: 192 h. Summed up: as §1
The test system of assay [10] is Culex pipiens pallens. Put plainly: Insecticidal activity against fourth-instar larval stage of Culex pipiens pallens (mosquito) assessed as mortality at 2.5 mg/l at 25 +/-1degC after 8 days. The note with it: 192 h. Summed up: as §1
Assay [11] concerns Culex pipiens pallens. Put plainly: Insecticidal activity against fourth-instar larval stage of Culex pipiens pallens (mosquito) assessed as mortality at 5 mg/l at 25 +/-1degC after 8 days. The following applies: 192 h. Summed up: as §1
Assay [12] relates to Mythimna separata. Put plainly: Insecticidal activity against fourth-instar larval stage of Mythimna separata (Oriental armyworm) in compound-pretreated corn leaves assessed as mortality at 50 mg/l at 25 +/-1degC after 4 days.
Assay [13] relates to Mythimna separata. In words: Insecticidal activity against fourth-instar larval stage of Mythimna separata (Oriental armyworm) in compound-pretreated corn leaves assessed as mortality at 100 mg/l at 25 +/-1degC after 4 days.
The subject of assay [14] is Mythimna separata. Put plainly: Insecticidal activity against fourth-instar larval stage of Mythimna separata (Oriental armyworm) in compound-pretreated corn leaves assessed as mortality at 200 mg/l at 25 +/-1degC after 4 days.
The subject of assay [15] is Mythimna separata. In words: Insecticidal activity against fourth-instar larval stage of Mythimna separata (Oriental armyworm) in compound-pretreated corn leaves assessed as mortality at 2.5 mg/l at 25 +/-1degC after 4 days.

For the compound `CCN(CC)SN(C(=O)NC(=O)c1c(F)cccc1F)c1ccc(Cl)cc1`, the mortality at 0.0025 µg/mL in [1] came out at 10%. The mortality at 0.005 µg/mL in assay [2] was found to be 10%. The mortality at 0.01 µg/mL in [3] is 100%. Moreover, the mortality at 0.25 µg/mL in [4] was 20%. For the same compound, the mortality at 0.5 µg/mL in [5] came to 70%. Further, in assay [6], the mortality at 1 µg/mL amounted to 100%.

As to `O=C(NC(=O)N(SSN(C(=O)NC(=O)c1c(F)cccc1F)c1ccc(OC(F)(F)F)cc1)c1ccc(OC(F)(F)F)cc1)c1c(F)cccc1F`, the mortality at 0.25 µg/mL in [4] was determined as 20%. Further, in assay [5], the mortality at 0.5 µg/mL is 50%. Moreover, the mortality at 1 µg/mL in assay [6] stood at 100%.

`CCN(CC)SN(C(=O)NC(=O)c1c(F)cccc1F)c1ccc(OC(F)(F)F)cc1`: in assay [1], the mortality at 0.0025 µg/mL was 40%. The mortality at 0.005 µg/mL in [2] turned out to be 100%. For the same compound, the mortality at 0.01 µg/mL in [3] worked out at 100%. Besides, the mortality at 0.25 µg/mL in assay [4] was 60%. Also, in [5], the mortality at 0.5 µg/mL was 100%. The mortality at 1 µg/mL in [6] came out at 100%.

Regarding `O=C(NC(=O)N(SN1CCOCC1)c1ccc(OC(F)(F)F)cc1)c1c(F)cccc1F`, the LC50 was 21.4 µg/mL (≈ 44.9 µM) in assay [7] and 45.1 µg/mL (≈ 94.5 µM) in [8]. Besides, in assay [1], the mortality at 0.0025 µg/mL was 20%. In assay [2], the mortality at 0.005 µg/mL came out at 100%. Besides, the mortality at 0.01 µg/mL in assay [3] was determined as 100%. In [4], the mortality at 0.25 µg/mL came out at 80%. The mortality at 0.5 µg/mL in [5] stood at 100%. Besides, the mortality at 1 µg/mL in assay [6] stood at 100%.

On to `O=C(NC(=O)N(SSNc1ccc(OC(F)(F)F)cc1)c1ccc(OC(F)(F)F)cc1)c1c(F)cccc1F`, for which the mortality at 0.25 µg/mL in [4] worked out at 30%. In addition, the mortality at 0.5 µg/mL in assay [5] stood at 90%. For the same compound, in assay [6], the mortality at 1 µg/mL came to 100%.

Take `CCN(CC)SN(C(=O)NC(=O)c1c(F)cccc1F)c1ccccc1`: the mortality at 1 µg/mL in assay [9] was found to be 30%. In [10], the mortality at 2.5 µg/mL stood at 100%. Moreover, the mortality at 5 µg/mL in assay [11] stood at 100%. For the same compound, the mortality at 50 µg/mL in [12] was 20%. In addition, in [13], the mortality at 100 µg/mL amounted to 40%. Besides, in [14], the mortality at 200 µg/mL was 70%.

Turning to `O=C(NC(=O)N(SNc1ccc(C(F)(F)F)cc1)c1ccc(C(F)(F)F)cc1)c1c(F)cccc1F`, in assay [4], the mortality at 0.25 µg/mL was 45%. In addition, in assay [5], the mortality at 0.5 µg/mL amounted to 80%. The mortality at 1 µg/mL in assay [6] was 100%.

For `O=C(NC(=O)N(SN1CCCCC1)c1ccc(OC(F)(F)F)cc1)c1c(F)cccc1F`, the mortality at 0.0025 µg/mL in assay [1] came to 75%. For the same compound, the mortality at 0.005 µg/mL in assay [2] came out at 100%. Also, in [3], the mortality at 0.01 µg/mL turned out to be 100%. Further, the mortality at 0.25 µg/mL in assay [4] is 50%. Further, the mortality at 0.5 µg/mL in assay [5] amounted to 100%. In addition, the mortality at 1 µg/mL in assay [6] was 100%.

Regarding `CCOC(=O)CCN(Cc1ccccc1)SN(C(=O)NC(=O)c1c(F)cccc1F)c1ccccc1`, in [9], the mortality at 1 µg/mL stood at 20%. For the same compound, in assay [10], the mortality at 2.5 µg/mL came out at 60%. Moreover, in [11], the mortality at 5 µg/mL worked out at 100%. In addition, the mortality at 50 µg/mL in assay [12] was 30%. Moreover, the mortality at 100 µg/mL in [13] was determined as 40%. Besides, the mortality at 200 µg/mL in assay [14] was found to be 70%.

For `O=C(NC(=O)N(SN(C(=O)NC(=O)c1c(F)cccc1F)c1ccc(Cl)cc1)c1ccc(Cl)cc1)c1c(F)cccc1F`, the mortality at 0.25 µg/mL in assay [4] was found to be 25%. In addition, the mortality at 0.5 µg/mL in assay [5] worked out at 85%. Further, in assay [6], the mortality at 1 µg/mL was 100%.

Turning to `O=C(NC(=O)c1c(F)cccc1F)Nc1ccc(Cl)cc1` [DIFLUBENZURON], the mortality at 0.0025 µg/mL in assay [1] turned out to be 10%. Besides, the mortality at 0.005 µg/mL in [2] amounted to 50%. Further, the mortality at 0.01 µg/mL in assay [3] turned out to be 100%. The mortality at 0.25 µg/mL in assay [4] was 45%. Also, in [5], the mortality at 0.5 µg/mL was 100%. The mortality at 1 µg/mL in assay [6] is 100%.

For the compound `O=C(NC(=O)N(SSNc1ccc(C(F)(F)F)cc1)c1ccc(C(F)(F)F)cc1)c1c(F)cccc1F`, the mortality at 0.25 µg/mL in assay [4] stood at 10%. For the same compound, the mortality at 0.5 µg/mL in [5] came to 70%. Also, the mortality at 1 µg/mL in assay [6] was determined as 100%.

As for `O=C(NC(=O)N(SSN(C(=O)NC(=O)c1ccccc1Cl)c1ccc(OC(F)(F)F)cc1)c1ccc(OC(F)(F)F)cc1)c1ccccc1Cl`, the mortality at 2.5 µg/mL in assay [15] came to 100%. Moreover, the mortality at 0.25 µg/mL in assay [4] was 10%. The mortality at 0.5 µg/mL in [5] was determined as 60%. In addition, the mortality at 1 µg/mL in assay [6] is 85%.
